Measured values from ChEMBL document CHEMBL1158477, “Synthesis, in vivo evaluation, and molecular modeling studies of new pyrazolo[5,1-c][1,2,4]benzotriazine 5-oxide derivatives. Identification of a bifunctional hydrogen bond area related to the inverse agonism” (J Med Chem, 2009).
Active and inactive are the calls of the source. The calls are words filed in the database; no cut-off is given here.

Key:
Mus musculus [1] = assay: Effect on motor coordination in CD1 albino mouse assessed as number of falls form rotarod at 10 mg/kg, po […] measured for 30 seconds after 30 mins of dosing by rotarod test; assay type: functional
Outline: (§1)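 Rota-rod in male CD-1 mice with a pretest. Test substance given po in 1% CMC; falls from the rotating rod counted over 30 s, assessed 30 min after treatment.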

Mus musculus [2] = assay: Effect on motor coordination in CD1 albino mouse assessed as number of falls form rotarod at 30 mg/kg, po […] measured for 30 seconds after 30 mins of drug infusion by rotarod test; assay type: functional; conditions: 30 mg/kg; outline: as §1
Mus musculus [3] = assay: Anticonvulsant activity against pentylenetetrazole-induced shock in CD1 albino mouse assessed as shock latency at 10 mg/kg, po preincubated for 30 mins before pentylenetetrazole challenge measured for 30 mins (RVb=253.1 +/- 13 seconds); assay type: functional
Mus musculus [4] = assay: Anticonvulsant activity against pentylenetetrazole-induced shock in CD1 albino mouse assessed as shock latency at 30 mg/kg, po preincubated for 30 mins before pentylenetetrazole challenge measured for 30 mins (RVb=253.1 +/- 13 seconds); assay type: functional; conditions: 30 mg/kg
Mus musculus [5] = assay: Anticonvulsant activity against pentylenetetrazole-induced convulsions in CD1 albino mouse assessed as convulsion latency at 10 mg/kg, po preincubated for 30 mins before pentylenetetrazole challenge measured for 30 mins (RVb=599 +/- 37.6 seconds); assay type: functional
Mus musculus [6] = assay: Anticonvulsant activity against pentylenetetrazole-induced convulsions in CD1 albino mouse assessed as convulsion latency at 30 mg/kg, po preincubated for 30 mins before pentylenetetrazole challenge measured for 30 mins (RVb=599 +/- 37.6 seconds); assay type: functional; conditions: 30 mg/kg
Mus musculus [7] = assay: Effect on spontaneous motility in CD1 albino mouse assessed as number of movement on plane board at 10 mg/kg, po after 30 mins by hole-board test; assay type: functional
Outline: (§2)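 Hole-board test in male CD-1 mice: animals placed singly on the board and allowed to explore panel and holes. Test run 30 min after po dosing in 1% CMC (10 mL/kg). Hole entries (curiosity) and plane movements (spontaneous motility) counted; 10 mice per group, compared with CMC controls.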

Mus musculus [8] = assay: Effect on spontaneous motility in CD1 albino mouse assessed as number of movement on plane board at 30 mg/kg, po after 30 mins by hole-board test; assay type: functional; conditions: 30 mg/kg; outline: as §2
Mus musculus [9] = assay: Effect on spontaneous motility in CD1 albino mouse assessed as number of movement on plane board at 50 mg/kg, po after 30 mins by hole-board test; assay type: functional; outline: as §2
Mus musculus [10] = assay: Effect on spontaneous motility in CD1 albino mouse assessed as number of movement on plane board at 100 mg/kg, po after 30 mins by hole-board test; assay type: functional; outline: as §2
Mus musculus [11] = assay: Effect on explorative capacity in CD1 albino mouse assessed as curiosity-related number of head plugging activity on hole at 10 mg/kg, po after 30 mins by hole-board test; assay type: functional; outline: as §2
Mus musculus [12] = assay: Effect on explorative capacity in CD1 albino mouse assessed as curiosity-related number of head plugging activity on hole at 30 mg/kg, po after 30 mins by hole-board test; assay type: functional; conditions: 30 mg/kg; outline: as §2
Mus musculus [13] = assay: Effect on explorative capacity in CD1 albino mouse assessed as curiosity-related number of head plugging activity on hole at 50 mg/kg, po after 30 mins by hole-board test; assay type: functional; outline: as §2
Mus musculus [14] = assay: Effect on explorative capacity in CD1 albino mouse assessed as curiosity-related number of head plugging activity on hole at 100 mg/kg, po after 30 mins by hole-board test; assay type: functional; outline: as §2
[15] = Displacement of [3H]flumazenil from GABAA/Benzodiazepine receptor in bovine brain; parameters: species or system Bos taurus
Outline: (§3)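 Bovine brain membranes; displacement of specific [3H]flumazenil (Ro15-1788) binding. Percent inhibition measured at 10 μM; Ki determined only when inhibition at that concentration exceeded 80%. Ki given as mean ± SEM of five determinations.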

Bos taurus = organism: Bos taurus; assay: Displacement of [3H]flumazenil from GABAA/Benzodiazepine receptor in bovine brain at 10 uM; outline: as §3
Mus musculus [16] = assay: Effect on motor coordination in CD1 albino mouse assessed as number of falls form rotarod at 3 mg/kg, po administered 60 mins before test measured for 30 seconds after 30 mins of drug infusion by rotarod test; assay type: functional; outline: as §1
Mus musculus [17] = assay: Anticonvulsant activity against pentylenetetrazole-induced shock in CD1 albino mouse assessed as shock latency at 3 mg/kg, po preincubated for 30 mins before pentylenetetrazole challenge measured for 30 mins (RVb=253.1 +/- 13 seconds); assay type: functional
Mus musculus [18] = assay: Anticonvulsant activity against pentylenetetrazole-induced convulsions in CD1 albino mouse assessed as convulsion latency at 3 mg/kg, po preincubated for 30 mins before pentylenetetrazole challenge measured for 30 mins (RVb=599 +/- 37.6 seconds); assay type: functional
Mus musculus [19] = assay: Effect on spontaneous motility in CD1 albino mouse assessed as number of movement on plane board at 3 mg/kg, po after 30 mins by hole-board test; assay type: functional; outline: as §2
Mus musculus [20] = assay: Effect on explorative capacity in CD1 albino mouse assessed as curiosity-related number of head plugging activity on hole at 3 mg/kg, po after 30 mins by hole-board test; assay type: functional; outline: as §2
Mus musculus [21] = assay: Anxiolytic activity in CD1 albino mouse at 3 mg/kg, po after 30 mins by light/dark box test; assay type: functional, organism-based; parameters: dose 3 mg/kg
Outline: (§4)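 Male CD-1 mice (22-24 g) given test substance po in 1% CMC (10 mL/kg), tested 30 min later in a light/dark box. Transfers between compartments and time spent in the illuminated side were measured. Values are mean ± SEM of 15-20 mice; compared with controls.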

Mus musculus [22] = assay: Anxiolytic activity in CD1 albino mouse at 10 mg/kg, po after 30 mins by light/dark box test; assay type: functional, organism-based; parameters: dose 10 mg/kg; outline: as §4
Mus musculus [23] = assay: Effect on learning and memory process in CD1 albino mouse assessed as improvement in retention latency at 3 mg/kg, po after 24 hrs by passive avoidance test; assay type: functional, organism-based; parameters: dose 3 mg/kg
Outline: (§5)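 Step-through passive avoidance in a two-compartment box (lit and dark compartments joined by a guillotine door). Male CD-1 mice dosed po (1% CMC) 30 min before training; retention tested 24 h later. Training and retention latencies recorded; mean ± SEM of 15-20 mice versus controls.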

Mus musculus [24] = assay: Effect on learning and memory process in CD1 albino mouse assessed as improvement in retention latency at 10 mg/kg, po after 24 hrs by passive avoidance test; assay type: functional, organism-based; parameters: dose 10 mg/kg; outline: as §5
Mus musculus [25] = assay: Effect on ethanol-induced sleeping time in CD1 albino mouse assessed as increase in duration of loss of righting reflex at 10 mg/kg, po preincubated 30 mins before ethanol challenge; assay type: functional, organism-based; parameters: dose 10 mg/kg
Mus musculus [26] = assay: Effect on ethanol-induced sleeping time in CD1 albino mouse assessed as increase in duration of loss of righting reflex at 3 mg/kg, po preincubated 30 mins before ethanol challenge; assay type: functional, organism-based; parameters: dose 3 mg/kg

Structure (SMILES)	Ki [15]	Activity (Bos taurus)	other results
CC(Oc1ccc2c(c1)n1ncc(I)c1n[n+]2[O-])c1ccccc1 (single isomer, unassigned; (-))	2.1 nM		Activity (Mus musculus [1]; 10 mg/kg): 2; Activity (Mus musculus [2]): 1.6; Activity (Mus musculus [3]; 10 mg/kg): 513 s; Activity (Mus musculus [4]): 323.7 s; Activity (Mus musculus [5]; 10 mg/kg): 1078 s; Activity (Mus musculus [6]): 549.2 s; Activity (Mus musculus [7]; 10 mg/kg): 61.9; Activity (Mus musculus [8]): 56.8; Activity (Mus musculus [9]): 44; Activity (Mus musculus [10]): 59.2; Activity (Mus musculus [11]; 10 mg/kg): 27; Activity (Mus musculus [12]): 34.5; Activity (Mus musculus [13]): 13.3; Activity (Mus musculus [14]): 22.9
COc1ccc(COc2ccc3c(c2)n2ncc(I)c2n[n+]3[O-])cc1	4.5 nM	> 80%	
CC(Oc1ccc2c(c1)n1ncc(I)c1n[n+]2[O-])c1ccccc1 (racemic)		> 80%	
COc1ccccc1COC(=O)c1ccc2c(c1)n1ncc(C(F)(F)F)c1n[n+]2[O-]	5.8 nM	> 80%	
[O-][n+]1nc2c(I)cnn2c2cc(OC3CCCCC3)ccc21	188 nM	> 80%	
[O-][n+]1nc2c(Br)cnn2c2cc(-c3ccccc3)ccc21	802 nM	> 80%	
COc1ccccc1COC(=O)c1ccc2c(c1)n1ncc(C)c1n[n+]2[O-]	2.3 nM	> 80%	
[O-][n+]1nc2c(I)cnn2c2cc(OCc3ccco3)ccc21	0.8 nM	> 80%	
[O-][n+]1nc2c(I)cnn2c2cc(Oc3ccc4ccccc4c3)ccc21	94 nM	> 80%	
[O-][n+]1nc2c(Cl)cnn2c2cc(Oc3ccccc3)ccc21	43 nM	> 80%	
[O-][n+]1nc2c(I)cnn2c2cc(OCc3ccncc3)ccc21	1.3 nM	> 80%	Activity (Mus musculus [16]): 1.4; Activity (Mus musculus [1]): 2.3; Activity (Mus musculus [17]): 183 s; Activity (Mus musculus [3]): 299 s; Activity (Mus musculus [18]): 565.8 s; Activity (Mus musculus [5]): 610.9 s; Activity (Mus musculus [19]): 93.9; Activity (Mus musculus [7]): 85.1; Activity (Mus musculus [20]): 35.5; Activity (Mus musculus [11]): 36.9; Activity (Mus musculus [21]): inactive; Activity (Mus musculus [22]): inactive; Activity (Mus musculus [23]): Active; Activity (Mus musculus [24]): Active; Activity (Mus musculus [25]): inactive; Activity (Mus musculus [26]): inactive
O=C(OCc1cccs1)c1cnn2c1n[n+]([O-])c1ccc(C(F)(F)F)cc12	10 nM	> 80%	
[O-][n+]1nc2c(I)cnn2c2cc(CCc3ccccc3)ccc21	464 nM	> 80%	
Cc1ccc2c(c1)n1ncc(C(=O)OCc3cccs3)c1n[n+]2[O-]	1.41 nM	> 80%	
COc1ccccc1COc1ccc2c(c1)n1ncc(I)c1n[n+]2[O-]	0.42 nM	> 80%	
[O-][n+]1nc2c(Cl)cnn2c2cc(-c3ccccc3)ccc21		45%	
CCOC(=O)c1cnn2c1n[n+]([O-])c1ccc(OCc3ccccc3)cc12	2.1 nM	> 80%	
CC(Cc1ccccc1)Oc1ccc2c(c1)n1ncc(I)c1n[n+]2[O-] (racemic)	103 nM	> 80%	
[O-][n+]1nc2c(I)cnn2c2cc(OCc3ccccc3OC(F)(F)F)ccc21	6.6 nM	> 80%	
